Assays:
[1] = molecular target: T1, Adrenergic receptor alpha-1 (Rattus norvegicus, UniProt P15823+P23944+P43140); assay: In vitro inhibition of [3H]prazosin binding to Alpha-1 adrenergic receptor in rat cerebral cortex membranes; assay type: cell membranes, Membrane
T1 sequence (P15823 whole entry): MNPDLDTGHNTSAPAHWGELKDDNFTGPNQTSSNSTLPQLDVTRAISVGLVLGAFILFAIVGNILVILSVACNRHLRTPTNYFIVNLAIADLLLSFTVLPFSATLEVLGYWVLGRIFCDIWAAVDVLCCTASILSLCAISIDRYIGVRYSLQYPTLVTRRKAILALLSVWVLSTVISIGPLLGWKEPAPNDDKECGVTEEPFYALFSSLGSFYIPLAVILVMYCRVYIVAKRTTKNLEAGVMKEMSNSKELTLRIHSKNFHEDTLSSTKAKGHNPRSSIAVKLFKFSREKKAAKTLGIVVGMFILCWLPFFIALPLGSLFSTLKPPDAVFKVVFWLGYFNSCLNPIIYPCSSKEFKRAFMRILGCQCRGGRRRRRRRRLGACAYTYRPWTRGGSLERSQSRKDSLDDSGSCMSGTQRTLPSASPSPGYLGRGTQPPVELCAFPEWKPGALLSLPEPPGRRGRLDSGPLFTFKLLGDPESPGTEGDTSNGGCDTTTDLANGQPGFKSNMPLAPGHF
T1 sequence (P23944 whole entry): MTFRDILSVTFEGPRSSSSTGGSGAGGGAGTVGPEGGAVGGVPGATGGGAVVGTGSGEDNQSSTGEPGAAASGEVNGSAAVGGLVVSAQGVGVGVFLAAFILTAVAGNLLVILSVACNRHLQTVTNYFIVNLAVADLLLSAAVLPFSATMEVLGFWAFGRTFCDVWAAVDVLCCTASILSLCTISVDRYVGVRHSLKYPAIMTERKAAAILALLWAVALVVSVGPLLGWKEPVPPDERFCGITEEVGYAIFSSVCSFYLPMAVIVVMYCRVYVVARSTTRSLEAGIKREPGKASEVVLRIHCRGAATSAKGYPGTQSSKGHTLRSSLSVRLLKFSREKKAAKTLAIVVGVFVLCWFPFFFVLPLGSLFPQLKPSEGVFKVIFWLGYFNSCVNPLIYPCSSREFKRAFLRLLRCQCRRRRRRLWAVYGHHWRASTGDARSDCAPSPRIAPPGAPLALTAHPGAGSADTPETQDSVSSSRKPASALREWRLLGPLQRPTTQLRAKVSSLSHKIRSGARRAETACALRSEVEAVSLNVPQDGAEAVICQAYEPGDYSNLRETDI
T1 sequence (P43140 whole entry): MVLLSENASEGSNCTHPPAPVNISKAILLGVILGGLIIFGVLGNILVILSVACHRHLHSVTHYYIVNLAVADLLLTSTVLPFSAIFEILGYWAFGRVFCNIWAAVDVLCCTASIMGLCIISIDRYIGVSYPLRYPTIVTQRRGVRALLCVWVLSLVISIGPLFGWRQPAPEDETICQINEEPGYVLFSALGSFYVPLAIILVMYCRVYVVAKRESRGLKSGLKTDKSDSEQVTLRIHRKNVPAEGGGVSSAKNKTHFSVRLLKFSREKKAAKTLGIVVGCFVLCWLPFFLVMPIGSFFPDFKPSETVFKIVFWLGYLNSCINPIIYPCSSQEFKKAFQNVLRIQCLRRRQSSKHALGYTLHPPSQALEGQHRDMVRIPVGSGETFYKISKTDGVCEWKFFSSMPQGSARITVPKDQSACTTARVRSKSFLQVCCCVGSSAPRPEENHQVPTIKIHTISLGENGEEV
Procedure, shortened: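 Rat cerebral cortex membranes (about 250 µg protein) in 50 mM Tris-HCl with 10 mM MgCl2, pH 7.4. Incubated 30 min at 25 °C with 0.2 nM [3H]prazosin and six competitor concentrations. Nonspecific binding with 10 µM phentolamine. Compounds screened at 10^-6 M, curves run if displacement exceeded 55%. Triplicates, 2-4 experiments; Ki by Cheng-Prusoff.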

[2] = molecular target: T2, 5-hydroxytryptamine receptor 1A (Rattus norvegicus, UniProt P19327); assay: In vitro inhibition of [3H]8-OH-DPAT binding to 5-hydroxytryptamine 1A receptor in rat cerebral cortex membranes; assay type: cell membranes, Membrane
T2 sequence (P19327 whole entry): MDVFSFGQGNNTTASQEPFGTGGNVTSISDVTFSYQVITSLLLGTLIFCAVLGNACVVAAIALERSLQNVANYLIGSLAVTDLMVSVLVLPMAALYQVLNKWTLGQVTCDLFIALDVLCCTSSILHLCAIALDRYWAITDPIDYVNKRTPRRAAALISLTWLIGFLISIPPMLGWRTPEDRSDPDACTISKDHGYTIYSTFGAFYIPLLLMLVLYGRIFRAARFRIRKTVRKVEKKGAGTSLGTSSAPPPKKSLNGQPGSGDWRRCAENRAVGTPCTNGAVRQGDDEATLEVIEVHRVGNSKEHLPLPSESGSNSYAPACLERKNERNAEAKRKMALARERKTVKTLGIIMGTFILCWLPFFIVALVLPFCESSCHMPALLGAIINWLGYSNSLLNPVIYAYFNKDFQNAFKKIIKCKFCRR
Procedure, shortened: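 Rat cerebral cortex membranes (about 1 mg protein) incubated 15 min at 37 °C with 0.6 nM [3H]-8-OH-DPAT in 50 mM Tris-HCl, pH 7.4, containing 10 nM clonidine and 30 nM prazosin. Nonspecific binding with 10 µM 5-HT. Compounds screened at 10^-6 M; curves run if displacement exceeded 55%. Filtration, scintillation counting, triplicates, 2-4 experiments; Ki by Cheng-Prusoff.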

[3] = molecular target: 5-hydroxytryptamine receptor 4 (Rattus norvegicus, UniProt Q62758); assay: In vitro inhibition of [3H]GR-113808 binding to 5-hydroxytryptamine 4 receptor of rat striatum membranes; assay type: cell membranes, Membrane
Chain of 5-hydroxytryptamine receptor 4 (Q62758 whole entry): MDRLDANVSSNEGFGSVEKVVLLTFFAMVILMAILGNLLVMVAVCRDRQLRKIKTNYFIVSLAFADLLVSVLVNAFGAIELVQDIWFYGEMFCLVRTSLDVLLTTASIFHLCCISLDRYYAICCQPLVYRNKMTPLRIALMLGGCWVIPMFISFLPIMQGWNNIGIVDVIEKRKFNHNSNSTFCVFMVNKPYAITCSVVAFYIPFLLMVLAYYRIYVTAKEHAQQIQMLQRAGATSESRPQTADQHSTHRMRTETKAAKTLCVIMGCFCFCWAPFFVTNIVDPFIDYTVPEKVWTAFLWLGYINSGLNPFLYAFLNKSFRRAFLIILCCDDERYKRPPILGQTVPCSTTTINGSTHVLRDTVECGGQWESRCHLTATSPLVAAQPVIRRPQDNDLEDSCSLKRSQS
Procedure, shortened: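 Membranes from rat striatum were incubated 30 min at 37 °C with 0.1 nM [3H]GR113808 in 50 mM HEPES, pH 7.4. Nonspecific binding with 30 µM 5-HT. Bound radioactivity counted after GF/B filtration, triplicates. Ki from iterative curve fit via Cheng-Prusoff.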

[4] = molecular target: 5-hydroxytryptamine receptor 2A (Rattus norvegicus, UniProt P14842); assay: In vitro inhibition of [3H]ketanserin binding to 5-hydroxytryptamine 2A receptor in rat cerebral frontal cortex membranes; assay type: cell membranes, Membrane
Chain of 5-hydroxytryptamine receptor 2A (P14842 whole entry): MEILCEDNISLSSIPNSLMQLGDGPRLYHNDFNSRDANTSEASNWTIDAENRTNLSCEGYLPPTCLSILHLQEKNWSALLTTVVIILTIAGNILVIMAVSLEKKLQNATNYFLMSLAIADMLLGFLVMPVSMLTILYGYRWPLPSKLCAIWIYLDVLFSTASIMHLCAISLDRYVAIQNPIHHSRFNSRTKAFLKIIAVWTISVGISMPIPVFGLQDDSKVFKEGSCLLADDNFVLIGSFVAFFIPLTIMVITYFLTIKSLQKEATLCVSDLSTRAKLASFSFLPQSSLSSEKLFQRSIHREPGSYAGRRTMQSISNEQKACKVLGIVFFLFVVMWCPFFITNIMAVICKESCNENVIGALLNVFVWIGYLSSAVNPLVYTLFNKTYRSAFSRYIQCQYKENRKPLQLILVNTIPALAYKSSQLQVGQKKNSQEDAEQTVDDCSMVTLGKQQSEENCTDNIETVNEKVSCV
Procedure, shortened: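 Rat frontal cortex membranes were incubated 15 min at 37 °C with 0.4 nM [3H]ketanserin. Nonspecific binding with 1 µM cinanserin. Filtration, scintillation counting, triplicates; Ki by Cheng-Prusoff.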

[5] = molecular target: Sodium-dependent serotonin transporter (Rattus norvegicus, UniProt P31652); assay: In vitro inhibition of [3H]paroxetine binding to 5-hydroxytryptamine transporter in rat cerebral cortex membranes; assay type: cell membranes, Membrane
Chain of Sodium-dependent serotonin transporter (P31652 whole entry): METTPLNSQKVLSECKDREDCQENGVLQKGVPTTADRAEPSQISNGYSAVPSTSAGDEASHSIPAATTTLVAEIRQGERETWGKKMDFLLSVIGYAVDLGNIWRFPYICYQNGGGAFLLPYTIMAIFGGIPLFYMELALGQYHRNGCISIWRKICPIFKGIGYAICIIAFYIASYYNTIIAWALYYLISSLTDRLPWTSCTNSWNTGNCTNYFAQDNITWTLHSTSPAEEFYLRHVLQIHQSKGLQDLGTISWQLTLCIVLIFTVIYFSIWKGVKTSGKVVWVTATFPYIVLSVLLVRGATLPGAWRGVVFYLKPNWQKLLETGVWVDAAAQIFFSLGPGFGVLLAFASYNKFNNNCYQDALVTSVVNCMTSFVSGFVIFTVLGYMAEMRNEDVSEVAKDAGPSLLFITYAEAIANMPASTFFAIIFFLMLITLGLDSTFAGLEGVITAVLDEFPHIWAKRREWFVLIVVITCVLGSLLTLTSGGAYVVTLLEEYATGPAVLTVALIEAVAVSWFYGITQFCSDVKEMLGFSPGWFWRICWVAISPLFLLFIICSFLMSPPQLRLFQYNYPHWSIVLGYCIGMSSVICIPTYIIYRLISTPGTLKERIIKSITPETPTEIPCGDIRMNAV
Procedure, shortened: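 Rat cortical membranes (about 120 µg protein) incubated 60 min at 25 °C with 0.2 nM [3H]paroxetine. Buffer is Tris-HCl with 20 mM NaCl and 5 mM KCl, pH 7.4. Nonspecific binding with 10 µM fluoxetine. Filtration, scintillation counting, triplicates; Ki by Cheng-Prusoff.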

[6] = molecular target: 5-hydroxytryptamine receptor 7 (Rattus norvegicus, UniProt P32305); assay: In vitro inhibition of [3H]5-CT binding to 5-hydroxytryptamine 7 receptor in rat hypothalamus membranes; assay type: cell membranes, Membrane
Chain of 5-hydroxytryptamine receptor 7 (P32305 whole entry): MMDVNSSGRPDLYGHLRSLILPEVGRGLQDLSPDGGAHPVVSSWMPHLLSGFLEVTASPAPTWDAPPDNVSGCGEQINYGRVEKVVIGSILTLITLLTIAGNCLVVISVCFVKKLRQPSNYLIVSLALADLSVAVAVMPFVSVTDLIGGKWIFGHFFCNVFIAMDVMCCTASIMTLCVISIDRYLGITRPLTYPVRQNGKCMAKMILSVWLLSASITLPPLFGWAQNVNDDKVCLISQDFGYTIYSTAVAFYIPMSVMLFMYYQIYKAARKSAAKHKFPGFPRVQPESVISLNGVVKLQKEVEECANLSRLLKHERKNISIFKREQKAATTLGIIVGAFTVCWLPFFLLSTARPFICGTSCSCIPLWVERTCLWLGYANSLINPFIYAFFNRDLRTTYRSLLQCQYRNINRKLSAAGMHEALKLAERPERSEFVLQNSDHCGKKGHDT
Procedure, shortened: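 Rat hypothalamus membranes were incubated 120 min at 23 °C with 0.5 nM [3H]-5-CT. Nonspecific binding with 10 µM 5-HT. Filtration and scintillation counting, triplicates, 2-4 experiments. Ki from curve fit by Cheng-Prusoff.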

[7] = molecular target: GABA-A receptor; anion channel; assay: In vitro inhibition of [3H]flunitrazepam binding to Benzodiazepine receptor of rat cerebral cortex membranes; assay type: cell membranes, Membrane
Procedure, shortened: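 Rat brain membranes (about 100 µg protein) in 25 mM potassium phosphate, pH 7.4, incubated 90 min at 0-4 °C with 0.25 nM [3H]flunitrazepam. Nonspecific binding with 2 µM diazepam. Filtration, scintillation counting, triplicates; Ki by Cheng-Prusoff.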

[8] = molecular target: T3, 5-hydroxytryptamine receptor 3A (Rattus norvegicus, UniProt P35563); assay: In vitro inhibition of [3H]LY-278584 binding to 5-hydroxytryptamine 3 receptor in rat cerebral cortex membranes; assay type: cell membranes, Membrane
T3 sequence (P35563 whole entry): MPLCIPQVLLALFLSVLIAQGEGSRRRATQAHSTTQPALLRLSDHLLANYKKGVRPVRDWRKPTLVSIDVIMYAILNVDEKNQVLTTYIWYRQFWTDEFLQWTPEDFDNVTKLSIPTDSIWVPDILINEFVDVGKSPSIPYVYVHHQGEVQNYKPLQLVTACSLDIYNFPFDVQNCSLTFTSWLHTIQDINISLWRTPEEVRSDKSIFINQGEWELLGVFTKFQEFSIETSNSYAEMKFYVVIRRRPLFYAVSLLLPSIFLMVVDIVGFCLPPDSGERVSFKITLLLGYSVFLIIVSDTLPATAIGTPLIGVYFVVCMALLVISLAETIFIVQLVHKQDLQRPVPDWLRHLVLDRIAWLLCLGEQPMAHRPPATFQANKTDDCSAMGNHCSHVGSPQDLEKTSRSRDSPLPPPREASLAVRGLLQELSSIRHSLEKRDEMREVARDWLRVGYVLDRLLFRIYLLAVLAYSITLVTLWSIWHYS
Procedure, shortened: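 Sucrose-prepared rat cerebral cortex membranes were incubated 30 min at 25 °C with 0.7 nM [3H]LY278584. Nonspecific binding with 10 µM 5-HT. Filtration and scintillation counting, triplicates; Ki by Cheng-Prusoff.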

[9] = molecular target: T4, 5-hydroxytryptamine receptor 1A (Homo sapiens) (UniProt P08908); assay: (§1) Inhibition of forskolin-induced increase in cAMP in human 5-hydroxytryptamine 1A receptor expressed HeLa cells; assay type: functional, cell-based
T4 sequence (whole entry): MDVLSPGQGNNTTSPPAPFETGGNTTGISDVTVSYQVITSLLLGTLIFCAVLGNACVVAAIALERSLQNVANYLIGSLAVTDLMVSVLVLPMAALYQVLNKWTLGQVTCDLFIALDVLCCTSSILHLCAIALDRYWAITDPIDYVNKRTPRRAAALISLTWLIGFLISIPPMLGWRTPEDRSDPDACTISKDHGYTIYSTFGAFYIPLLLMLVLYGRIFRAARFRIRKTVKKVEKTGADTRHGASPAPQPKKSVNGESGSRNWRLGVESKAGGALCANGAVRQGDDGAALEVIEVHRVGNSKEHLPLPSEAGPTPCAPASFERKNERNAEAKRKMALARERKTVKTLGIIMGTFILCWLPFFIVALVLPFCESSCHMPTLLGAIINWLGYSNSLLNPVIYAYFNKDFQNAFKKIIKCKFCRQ
Procedure, shortened: (§2)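 HeLa cells stably expressing human 5-HT1A (HA 6) were plated 48 h ahead. Cells treated 10 min at 37 °C, 5% CO2, with 0.5 mM IBMX, 10 µM forskolin and compound (10-9-10-5 M), then lysed in 65% ethanol. cAMP measured by [3H] radioimmunoassay, expressed as % of forskolin-stimulated adenylate cyclase activity. Duplicate experiments, four wells per concentration; EC50 by curve fit.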

[10] = molecular target: T5, 5-hydroxytryptamine receptor 1A (Homo sapiens, UniProt P08908); assay: as §1; assay type: functional, cell-based; procedure, shortened: as §2
T5 sequence (P08908 whole entry): T4 sequence (whole entry)

[11] = molecular target: D(2) dopamine receptor (Rattus norvegicus, UniProt P61169); assay: In vitro inhibition of [3H]-raclopride binding to Dopamine receptor D2 in rat striatum membranes; assay type: cell membranes, Membrane
Chain of D(2) dopamine receptor (P61169 whole entry): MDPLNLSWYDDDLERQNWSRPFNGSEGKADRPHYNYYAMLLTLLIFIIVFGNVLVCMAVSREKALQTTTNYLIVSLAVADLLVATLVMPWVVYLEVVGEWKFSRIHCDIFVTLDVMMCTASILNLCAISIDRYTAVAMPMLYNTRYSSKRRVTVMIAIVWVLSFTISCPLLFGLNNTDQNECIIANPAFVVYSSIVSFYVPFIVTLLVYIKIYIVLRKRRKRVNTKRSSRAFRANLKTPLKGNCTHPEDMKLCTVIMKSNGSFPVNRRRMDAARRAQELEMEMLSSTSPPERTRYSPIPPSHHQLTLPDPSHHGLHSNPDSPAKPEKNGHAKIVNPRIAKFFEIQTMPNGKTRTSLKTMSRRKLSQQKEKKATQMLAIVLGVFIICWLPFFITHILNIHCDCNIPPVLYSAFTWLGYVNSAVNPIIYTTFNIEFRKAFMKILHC
Procedure, shortened: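 Male Sprague-Dawley rat striatum membranes (125-150 µg protein) incubated 60 min at 25 °C with 0.8 nM [3H]raclopride and six competitor concentrations. Nonspecific binding with 1 µM (+)-butaclamol. GF/B filtration, scintillation counting, triplicates. Ki by Cheng-Prusoff.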

Ki [1] [µM] | SMILES | other results
0.0194 | O=C1C2CCCN2C(=O)N1CCCCN1CCN(c2cccc3[nH]cnc23)CC1 (configuration not stated) | –
> 1 | O=C1C2CCCN2C(=O)CN1CN1CCN(c2cccc3ccccc23)CC1 (configuration not stated) | Ki [2]: 0.0067 µM
> 1 | O=C1C2CCCN2C(=O)N1CN1CCN(c2cccc3ccccc23)CC1 (configuration not stated) | –
> 1 | C[C@H]1CN(c2cccc3ccccc23)CCN1CN1CC(=O)N2CCC[C@@H]2C1=O | –
> 1 | CCS(=O)(=O)Nc1cccc(N2CCN(CCCCN3C(=O)C4CCCN4C3=O)CC2)c1 (configuration not stated) | –
> 1 | O=C1[C@@H]2CCCN2C(=O)CN1CN1CCN(c2cccc3ccccc23)CC1 | Ki [3]: > 10 µM; Ki [4]: 0.0135 µM; Ki [5]: 0.976 µM; Ki [6]: 0.101 µM; Ki [2]: 0.0041 µM; Ki [7]: > 10 µM; Ki [8]: 0.0089 µM; Maximal effect [9]: 90.3%; EC50 [10]: 0.15 µM; Ki [11]: 0.192 µM
> 1 | O=C1C2CCCCN2C(=O)N1CN1CCN(c2cccc3c2OCCO3)CC1 (configuration not stated) | –
> 1 | C[C@@H]1CN(c2cccc3ccccc23)CCN1CN1CC(=O)N2CCC[C@@H]2C1=O | –
> 1 | O=C1C2CCCCN2C(=O)N1CN1CCN(c2cccc3ccccc23)CC1 (configuration not stated) | –
> 1 | O=C1[C@H]2CCCN2C(=O)CN1CN1CCN(c2cccc3ccccc23)CC1 | Ki [2]: 0.0046 µM
0.008 | O=C1C2CCCN2C(=O)CN1CCCCN1CCN(c2cccc3ccccc23)CC1 (configuration not stated) | –
> 1 | C[C@H]1CN(c2cccc3ccccc23)CCN1CN1CC(=O)N2CCC[C@H]2C1=O | –
0.0201 | C[C@@H]1CN(c2cccc3ccccc23)CCN1CCCCN1CC(=O)N2CCC[C@@H]2C1=O | –
0.0344 | C[C@H]1CN(c2cccc3ccccc23)CCN1CCCCN1CC(=O)N2CCC[C@H]2C1=O | –
> 1 | C[C@@H]1CN(c2cccc3ccccc23)CCN1CN1CC(=O)N2CCC[C@H]2C1=O | –
> 10 | O=C1C2CCCN2C(=O)N1CN1CCN(c2cccc3[nH]cnc23)CC1 (configuration not stated) | –

SMILES | Ki [1] [µM] | other results
O=C1[C@@H]2CCCN2C(=O)CN1CN1CCN(c2cccc3c2CC=COO3)CC1 | > 1 | Ki [2]: 0.0123 µM
O=C1C2CCCN2C(=O)CN1CN1CCN(c2cccc3c2CC=COO3)CC1 (configuration not stated) | > 1 | Ki [2]: 0.0116 µM

From ChEMBL document CHEMBL1143573, “Synthesis and structure-activity relationships of a new model of arylpiperazines. 8. Computational simulation of ligand-receptor interaction of 5-HT(1A)R agonists with selectivity over alpha1-adrenoceptors” (J Med Chem, 2005)
